From article PMC10795152 (ACS Omega, 2024)

Columns and labels:
EGFR^Del19/T790M/C797S = EGFR^Del19/T790M/C797S (Homo sapiens, UniProt P00533, C797S/DEL746-750/T790M); assay: In vitro enzymatic activity assay; format: biochemical
How it was run: (§1)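 Reaction mix: 40 mM Tris pH 7.4, 10 mM MgCl2, 0.1 mg/mL BSA, 1 mM DTT, 10 μM ATP, 25 ng kinase and 0.2 mg/mL poly(Glu,Tyr) substrate. Test compound diluted in 10% DMSO before addition, giving 1% DMSO final. Residual ATP read by luminescence, with signal inverse to kinase activity. IC50 from nonlinear regression of normalized dose–response data.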

EGFR^L858R/T790M/C797S = EGFR^L858R/T790M/C797S (Homo sapiens, UniProt P00533, C797S/L858R/T790M); assay: In vitro enzymatic activity assay; format: biochemical
How it was run: as §1

With `Oc1ccccc1-c1nc(NCCN2CCNCC2)c2ccccc2n1` [4a, 2-(4-((2-(Piperazin-1-yl)ethyl)amino)quinazolin-2-yl)phenol] as the molecule, how does the IC50 (EGFR^Del19/T790M/C797S) read?
The IC50 was 1430 ± 22 nM.

And the IC50 (EGFR^L858R/T790M/C797S)?
The IC50 was 1220 ± 31 nM.
